Screening data from PubChem BioAssay.
Only some compounds are listed: those with a hit (about 3.5% of all), similar ones and a draw of the others.
RGS4 block: RGS4 inhibitors, primary screen, cell-based, HEK293 M3R inducible RGS4, calcium flux. Regulator of G-protein signaling 4 (Homo sapiens), P49798. Fluo-4 calcium flux; active compounds read high; triggered by carbachol at its EC20. B-score at 10 µM. 310,000 compounds, 0.45% hits. AID 463165, 2010;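 active means B-score, a plate-corrected calcium signal, over three deviations above library mean, with baseline fluorescence within five deviations of library mean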;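 further: RGS4 expression induced by doxycycline in cells with stable M3 receptor; B-score is computed from the integrated fluorescence ratio over baseline after carbachol; higher B-score means a larger calcium signal and so more RGS4 inhibition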
Target sequence (P49798 whole entry, looked up): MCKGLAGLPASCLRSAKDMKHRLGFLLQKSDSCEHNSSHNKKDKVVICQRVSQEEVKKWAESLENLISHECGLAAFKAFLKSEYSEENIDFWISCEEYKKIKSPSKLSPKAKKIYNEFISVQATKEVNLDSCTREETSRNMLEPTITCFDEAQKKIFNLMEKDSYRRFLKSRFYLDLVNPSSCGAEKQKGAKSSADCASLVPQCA
MrgX1 agonist: agonists of human MrgX1 receptor, primary screen, HEK293 cells, Fluo-4 calcium flux | Mas-related G-protein coupled receptor member X1 (Homo sapiens), Q96LB2 | Fluo-4 calcium fluorescence, agonist mode; active compounds read high | B-score at 10 µM | 310,000 compounds, 0.44% hits;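 active means calcium response B-score plate-corrected fluorescence ratio at least 3 library SD, with starting fluorescence B-score inside 5 SD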
Target sequence (Q96LB2 whole entry, looked up): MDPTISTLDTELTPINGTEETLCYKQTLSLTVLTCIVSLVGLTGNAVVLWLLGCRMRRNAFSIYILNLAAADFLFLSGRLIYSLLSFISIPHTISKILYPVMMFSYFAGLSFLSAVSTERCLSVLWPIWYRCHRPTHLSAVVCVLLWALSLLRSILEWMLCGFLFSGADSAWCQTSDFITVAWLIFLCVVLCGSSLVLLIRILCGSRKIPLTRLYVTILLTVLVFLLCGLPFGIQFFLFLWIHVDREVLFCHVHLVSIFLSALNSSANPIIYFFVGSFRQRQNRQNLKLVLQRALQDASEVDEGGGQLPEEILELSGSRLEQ
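Test system: Stable human MrgX1 HEK293 cell line | Schedule: Overnight plating before 1 h dye loading | Read-out basis: Baseline-normalised fluorescence change ratio, B-scored | Detection: Kinetic calcium dye fluorescence, Fluo-4 NW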
MrgX1 PAM: positive allosteric modulators of MrgX1, primary screen, HEK293 cells, Fluo-4 calcium flux; FDSS; active compounds read high; B-score at 10 µM; 310,000 compounds, 0.63% hits; AID 588675, 2011;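 active means plate-corrected calcium response at least 3 library SD above typical, normal starting fluorescence, not activating the receptor alone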;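 further: compound read alongside a low EC10 to EC30 dose of BAM8-22 agonist; peak minus trough fluorescence over baseline measured at the second addition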
MrgX1 antag: antagonists of human MrgX1 receptor, primary screen, HEK293 cells, Fluo-4 calcium flux. Mas-related G-protein coupled receptor member X1 (Homo sapiens), Q96LB2. BAM8-22 antagonism; active compounds read low. B-score at 10 µM. 310,000 compounds, 1.3% hits;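 active means calcium-response B-score plate-corrected more than 3 library SD below zero, starting fluorescence within 5 deviations, no agonist response on first addition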;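 further: peak minus trough fluorescence over baseline after final BAM8-22 challenge near maximal dose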
RGS4 pot: RGS4 potentiators or activators, primary screen, cell-based, HEK293 M3R inducible RGS4, calcium flux | B-score at 10 µM | 310,000 compounds, 0.92% hits | carbachol calcium flux Fluo4; active compounds read low;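 active means B-score of the integrated calcium signal more than 4 SD below the library mean, with starting fluorescence not abnormally high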;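 further: negative B-score means reduced calcium response which marks RGS4 activation or potentiation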
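Assay system: HEK293 FlpIn-TREx cells, stable M3R, doxycycline-inducible RGS4 / Probe or stimulus: carbachol, ECmax concentration / Times: overnight RGS4 induction, 30 min dye load 37 °C, 20 min compound RT / Signal: kinetic calcium fluorescence imaging with Fluo4-AM dye, 2 µM / Measure: Agonist-evoked peak-minus-minimum fluorescence over baseline, integrated ratio, B score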
Numbers stand for hits; ! = repeats disagree.

Screening Cc1ccc(S(=O)(=O)c2c(N)n(Cc3ccco3)c3nc4ccccc4nc23)cc1C returned RGS4 block inactive, MrgX1 agonist inactive, MrgX1 PAM inactive, MrgX1 antag -4.77 and RGS4 pot inactive.
COc1ccc(-c2cnnc(N/N=C/c3ccc(C)o3)n2)cc1 was read as RGS4 block inactive, MrgX1 agonist inactive, MrgX1 PAM inactive, MrgX1 antag -5.2 and RGS4 pot inactive.
Screening CCCC[C@H]1COCCS(=O)(=O)N1Cc1ccc(Br)cc1 returned RGS4 block inactive, MrgX1 agonist inactive, MrgX1 PAM inactive, MrgX1 antag inactive and RGS4 pot -7.1.
Screening NC(=O)Cn1c(=O)n(CCC(=O)Nc2ccc(F)cc2)c(=O)c2sccc21 returned RGS4 block inactive, MrgX1 agonist inactive, MrgX1 PAM inactive, MrgX1 antag inactive and RGS4 pot inactive.
`CC1CCCN(C(=O)Cn2nnc(-c3ccc([N+](=O)[O-])cc3)n2)C1` (stereo not given) gave RGS4 block inactive, MrgX1 agonist inactive, MrgX1 PAM inactive, MrgX1 antag inactive and RGS4 pot inactive.
Cc1nn(C)c(C(=O)Nc2cccc(Nc3ccccc3)c2)c1[N+](=O)[O-] was read as RGS4 block inactive, MrgX1 agonist inactive, MrgX1 PAM inactive, MrgX1 antag inactive and RGS4 pot inactive.
Screening CCOC(=O)CNC(=S)n1cnc(N)n1 returned RGS4 block inactive, MrgX1 agonist inactive, MrgX1 PAM inactive, MrgX1 antag inactive and RGS4 pot inactive.
For COCCNC(=O)CS(=O)Cc1nc(-c2ccccc2C)oc1C (stereo not given) the results were RGS4 block inactive, MrgX1 agonist inactive, MrgX1 PAM inactive, MrgX1 antag -5.3 and RGS4 pot inactive.
`Cc1ccccc1CN1CCN(CC(=O)NCc2ccccc2)CC1` gave RGS4 block inactive, MrgX1 agonist inactive, MrgX1 PAM inactive, MrgX1 antag inactive and RGS4 pot inactive.
Screening O=[N+]([O-])c1ccc(C2=NN(c3ccccc3)C(c3ccco3)C2)cc1 (stereo not given) returned RGS4 block inactive and RGS4 pot -7.16.
`Cc1csc(N(C(=O)Cc2ccccc2F)c2ccccc2)n1` gave RGS4 block inactive, MrgX1 agonist inactive, MrgX1 PAM inactive, MrgX1 antag inactive and RGS4 pot inactive.
Screening O=C1Cc2ccccc2N1c1ccccc1 returned RGS4 block inactive, MrgX1 agonist inactive, MrgX1 PAM inactive, MrgX1 antag inactive and RGS4 pot inactive.
`Cn1nc(C(=O)NCCOc2ccccc2)c2ccccc2c1=O` gave RGS4 block inactive, MrgX1 agonist inactive, MrgX1 PAM 10, MrgX1 antag inactive and RGS4 pot inactive.
For Cc1ccc(N2CCN(S(=O)(=O)c3ccc4c(c3)n(C)c(=O)c(=O)n4C)CC2C)cc1 (stereo not given) the results were RGS4 block inactive, MrgX1 agonist inactive, MrgX1 PAM inactive, MrgX1 antag inactive and RGS4 pot inactive.
Screening COc1ccccc1N(CC(O)COc1c(C)cc(C)cc1C)S(=O)(=O)c1ccccc1 (stereo not given) returned RGS4 block inactive, MrgX1 agonist inactive, MrgX1 PAM 7.9, MrgX1 antag inactive and RGS4 pot inactive.
`CCC(c1nnnn1Cc1cccs1)N1CCN(c2nc3ccccc3s2)CC1` (stereo not given) gave RGS4 block inactive, MrgX1 agonist inactive, MrgX1 PAM inactive, MrgX1 antag inactive and RGS4 pot inactive.
COc1ccc([N+](=O)[O-])cc1NC(=S)NC(C)=O was read as RGS4 block inactive, MrgX1 agonist inactive, MrgX1 PAM inactive, MrgX1 antag inactive and RGS4 pot inactive.
For COc1ccccc1OCCCN1C(=O)C(=O)c2cccc(C)c21 the results were RGS4 block inactive, MrgX1 agonist 28, MrgX1 PAM inactive, MrgX1 antag inactive and RGS4 pot inactive.
For O=C(COC(=O)CCC(=O)c1ccc(F)cc1)Nc1ccc2[nH]c(=O)[nH]c2c1 the results were RGS4 block inactive, MrgX1 agonist inactive, MrgX1 PAM inactive, MrgX1 antag inactive and RGS4 pot inactive.
`O=C(CN1C(=O)CCC1=O)Nc1cccc2c1C(=O)NC2=O` gave RGS4 block inactive, MrgX1 agonist inactive, MrgX1 PAM inactive, MrgX1 antag inactive and RGS4 pot inactive.
Cc1ccc(S(=O)(=O)N2[C@@H](c3ccccc3F)C(C(=O)O)=CC[C@H]2c2cccc(Cl)c2)cc1 was read as MrgX1 agonist inactive, MrgX1 PAM 11 and MrgX1 antag inactive.
`COc1ccccc1NC(=O)Cn1nc(-c2ccc(Cl)cc2)c2ccccc2c1=O` gave RGS4 block inactive, MrgX1 agonist 34, MrgX1 PAM inactive, MrgX1 antag inactive and RGS4 pot inactive.
`Cc1cccc(-n2c(C)cc(C=C3C(=O)c4ccccc4C3=O)c2C)c1` gave RGS4 block inactive, MrgX1 agonist inactive, MrgX1 PAM inactive, MrgX1 antag inactive and RGS4 pot -10.
Screening CCCOP(=O)(c1ccc(N(C)C)cc1)C(Nc1ccccc1)c1ccc(N(C)C)cc1 (stereo not given) returned RGS4 block inactive, MrgX1 agonist inactive, MrgX1 PAM inactive, MrgX1 antag inactive and RGS4 pot inactive.
Screening Cc1nc(N/N=C/c2ccc(O)cc2)c2cnn(-c3ccccc3)c2n1 returned RGS4 block inactive, MrgX1 agonist inactive, MrgX1 PAM inactive, MrgX1 antag -7.5 and RGS4 pot inactive.
Screening Cc1cc(C(=O)O)ccc1-n1c(C)cc(C=C2C(=O)c3ccccc3C2=O)c1C returned RGS4 block inactive, MrgX1 agonist 29.4, MrgX1 PAM inactive, MrgX1 antag inactive and RGS4 pot inactive.
Screening CC(=O)N(C1=C(Cl)C(=O)c2ccccc2C1=O)C1CCCCC1 returned RGS4 block inactive, MrgX1 agonist inactive, MrgX1 PAM inactive, MrgX1 antag -9.6 and RGS4 pot inactive.
Screening CC(C)Cc1ccc(C(C)C(=O)OCC(=O)c2c[nH]c3ccccc23)cc1 (stereo not given) returned RGS4 block inactive, MrgX1 agonist inactive, MrgX1 PAM inactive, MrgX1 antag inactive and RGS4 pot -7.3.
CCOc1ccc(CCNC(=O)C(CCC(N)=O)NC(=O)OCc2ccccc2)cc1OCC (stereo not given) was read as RGS4 block inactive, MrgX1 agonist inactive, MrgX1 PAM inactive, MrgX1 antag inactive and RGS4 pot inactive.
Screening CC(C)CC(=O)NNC(=O)C(C)C returned RGS4 block inactive, MrgX1 agonist inactive, MrgX1 PAM inactive, MrgX1 antag inactive and RGS4 pot inactive.
